According to ChEMBL document CHEMBL4765449, “Synthesis, biological evaluation and toxicity of novel tetrandrine analogues” (Eur J Med Chem, 2020):
Activity calls are given as the source filed them. No cut-off for these calls is given here.

Experiments:
HepaRG [1] = test: Cytotoxicity against human HepaRG cells assessed as reduction in cell viability at 10 uM measured after 24 hrs by Celltiter-blue cell viability assay; type: cell-based
In short: (§1)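 Differentiated HepaRG cells (Maintenance/Metabolism medium) exposed 24 h to 10 or 20 μM compound; viability by CellTiter-Blue, normalized to vehicle control. Means ± SEM of three independent experiments.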

HepaRG [2] = test: Cytotoxicity against human HepaRG cells assessed as reduction in cell viability at 20 uM measured after 24 hrs by Celltiter-blue cell viability assay; type: cell-based; in short: as §1
CCRF-CEM [3] = test: Antiproliferative activity against vincristine-resistant human CEM cells assessed as reduction in cell viability measured after 48 hrs by Celltiter-blue cell viability assay; type: functional, cell-based
In short: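 VCR-R CEM cells (RPMI 1640, 10% FCS), 0.02 × 10^6 per well, rested 4 h (metabolic activity at this point taken as zero value), then exposed to compounds for 48 h; CellTiter-Blue added 2 h before end, fluorescence at 590 nm. IC50 by nonlinear regression; single-concentration proliferation read at 10 μM.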

HepG2 [4] = test: Cytotoxicity against human HepG2 cells overexpressing EGFP-CYP3A4 assessed as reduction in cell viability at 15 uM measured after 24 hrs by propidium iodide staining based flow cytometry; type: functional
In short: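 HepG2 stably transfected (G418 0.5 mg/mL, four weeks; plasmid confirmed by PCR) with pcDNA3-CYP3A4-EGFP or empty vector, 0.1 × 10^6 per well, adhered overnight; 15 μM compound 24 h. Propidium iodide staining and flow cytometry; specific cell death relative to control. Three independent experiments.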

CEM [5] = test: Inhibition of P-gp in vincristine-resistant human CEM cells at 0.1 to 1 uM using calcein-AM as substrate preincubated for 30 mins followed by compound washout and subsequent substrate addition measured after 60 mins by flow cytometric analysis; type: cell-based; settings: dose 0.1-1 µM
CCRF-CEM [6] = test: Effect on P-gp expression in vincristine-resistant human CEM cells at 1 uM measured after 1.5 hrs by immunostaining based flow cytometry; type: functional, cell-based
In short: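 VCR-R CEM, 2 × 10^4 cells, 1 μM compound 1.5 h at 37 °C; washed in ice-cold 1% BSA/PBS, stained 30 min at 4 °C in dark with FITC anti-human P-gp, isotype control for background; flow cytometry, gMFI normalized to DMSO. Three independent experiments.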

CEM [7] = test: Inhibition of P-gp in vincristine-resistant human CEM cells assessed as potentiation of vincristine-induced apoptosis 1 uM measured after 48 hrs by propidium iodide staining based flow cytometry; type: cell-based
In short: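 VCR-R CEM, 0.125 × 10^6 per well, rested 4 h, then incubated 48 h with increasing vincristine with or without 1 μM compound; apoptosis by propidium iodide staining and flow cytometry. Three independent experiments.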

CEM [8] = test: Effect on AKT phosphorylation at Ser473 residue in vincristine-resistant human CEM cells at 5 uM measured after 24 hrs by Western blot analysis; type: cell-based
In short: (§2)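 VCR-R CEM cells, 2 × 10^6 per well, seeded 4 h before 5 μM compound or DMSO for 24 h; RIPA lysis, SDS-PAGE, PVDF blotting, chemiluminescence. Probed for p-Akt (Ser473), total Akt, PARP, Bcl-xL, Mcl-1; stain-free total protein as loading control.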

CCRF-CEM [9] = test: Effect on Bcl-XL expression in vincristine-resistant human CEM cells at 5 uM measured after 24 hrs by Western blot analysis; type: functional, cell-based; in short: as §2
CCRF-CEM [10] = test: Effect on MCL1 expression in vincristine-resistant human CEM cells at 5 uM measured after 24 hrs by Western blot analysis; type: functional, cell-based; in short: as §2
CCRF-CEM [11] = test: Induction of mitochondrial membrane disruption in vincristine-resistant human CEM cells at 5 uM measured after 24 hrs by JC-1 dye based flow cytometric analysis; type: functional, cell-based
In short: (§3)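 Cells (HepG2 adhered overnight; VCR-R CEM seeded 4 h before) treated with DMSO or 5 μM for 24 h; JC-1 (1 μg/mL) 1 h before harvest, PBS wash, flow cytometry; green shift read as loss of ΔΨm. CCCP (100 μM, 1 h) positive control; elacridar (5 μM) present for CEM staining.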

HepG2 [12] = test: Inhibition of AKT phosphorylation at Ser473 residue in human HepG2 cells at 5 uM measured after 24 hrs by Western blot analysis; type: cell-based
In short: (§4)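 HepG2, 0.5 × 10^6 per well, adhered overnight, then DMSO or 5 μM compound; RIPA lysates immunoblotted by SDS-PAGE/PVDF with chemiluminescent detection.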

HepG2 [13] = test: Induction of apoptosis in human HepG2 cells assessed as increase in PARP cleavage at 5 uM measured after 24 hrs by Western blot analysis; type: functional, cell-based; in short: as §4
HepG2 [14] = test: Induction of apoptosis in human HepG2 cells assessed as reduction in Bcl-xl expression at 5 uM measured after 24 hrs by Western blot analysis; type: functional, cell-based; in short: as §4
HepG2 [15] = test: Induction of apoptosis in human HepG2 cells assessed as reduction in Mcl-1 expression at 5 uM measured after 24 hrs by Western blot analysis; type: functional, cell-based; in short: as §4
HepG2 [16] = test: Induction of mitochondrial membrane disruption in human HepG2 cells at 5 uM measured after 24 hrs by JC-1 dye based flow cytometric analysis; type: functional, cell-based; in short: as §3
CCRF-CEM [17] = test: Induction of apoptosis in vincristine-resistant human CEM cells assessed as increase in PARP cleavage at 5 uM measured after 24 hrs by Western blot analysis; type: functional, cell-based; in short: as §2

## COc1cc2c3cc1Oc1c(OC)c(OC)cc4c1C(Cc1ccc(Cl)c(c1)Oc1ccc(cc1)CC3N(C)CC2)N(C)CC4 (mixture of isomers)
HepaRG [1]
  Activity: Toxic
HepaRG [2]
  Activity: Toxic
CCRF-CEM [3]
  IC50: 4.8 µM

## COc1cc2c3cc1Oc1c(OC)c(OC)cc4c1C(Cc1cc(cs1)Oc1ccc(cc1)CC3N(C)CC2)N(C)CC4 (racemic; form 1)
HepG2 [4]
  Activity: Active
CEM [5]
  inhibition: Active
CCRF-CEM [6]
  Activity: inactive
CEM [7]
  inhibition: Active
CEM [8]
  Activity: inactive
CCRF-CEM [9]
  Activity: inactive
CCRF-CEM [10]
  Activity: inactive
CCRF-CEM [11]
  Activity: Active
HepG2 [12]
  inhibition: Active
HepG2 [13]
  Activity: inactive
HepG2 [14]
  Activity: Active
HepG2 [15]
  Activity: Active
HepG2 [16]
  Activity: inactive

## COc1cc2c3cc1Oc1c(OC)c(OC)cc4c1C(Cc1ccc(OC(F)(F)F)c(c1)Oc1ccc(cc1)CC3N(C)CC2)N(C)CC4 (racemic; form 2)
HepG2 [4]
  Activity: Active
CEM [5]
  inhibition: Active
CCRF-CEM [6]
  Activity: inactive
CEM [7]
  inhibition: Active
CEM [8]
  Activity: inactive
CCRF-CEM [9]
  Activity: inactive
CCRF-CEM [10]
  Activity: inactive
CCRF-CEM [17]
  Activity: Active
CCRF-CEM [11]
  Activity: Active
HepG2 [12]
  inhibition: Active
HepG2 [13]
  Activity: inactive
HepG2 [16]
  Activity: inactive
